Experimental data from the EternaBench riboswitch data.

Columns and labels:
MS2 coat protein [1] = experiment: apparent Kd, MS2 coat protein; higher = weaker binding; RNA-MaP array
Summary of the method: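 For each design, the apparent Kd is the median of binding-curve fits across its clusters. Designs measured on fewer than 10 clusters were dropped. The RNAs were transcribed from sequenced DNA templates on an Illumina sequencing chip and incubated at room temperature, with or without input ligand, with fluorescently labeled MS2 coat protein at 1.5 nM to 3 μM.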

MS2 coat protein [2] = experiment: apparent Kd, MS2 coat protein; higher = weaker binding; RNA-MaP array; FMN 200 µM where present
Summary of the method: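 Green signal was scaled to red-channel RNA signal and control-cluster median Fmax, and the apparent Kd was taken as the median of filtered per-cluster binding-curve fits. The binding series used SNAP-549-labelled MS2 coat protein from 0.7 or 1.5 nM, doubling to 3 µM, on designs transcribed by stalled E. coli RNA polymerase on Illumina sequencing-chip clusters. Each series ran without and then with constant ligand in 100 mM Tris-HCl pH 7.5, 80 mM KCl, 4 mM MgCl2, BSA, DTT, yeast tRNA and Tween-20.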

[3] = designed as: ON switch for flavin mononucleotide, no ligand
[4] = ligand present: flavin mononucleotide, designed as: ON switch for flavin mononucleotide
[5] = designed as: OFF switch for flavin mononucleotide, no ligand
[6] = ligand present: flavin mononucleotide, designed as: OFF switch for flavin mononucleotide

Sequence | apparent Kd (MS2 coat protein [2]; [5]) [µM] | apparent Kd (MS2 coat protein [2]; [6]) [µM] | apparent Kd (MS2 coat protein [2]; [3]) [µM] | apparent Kd (MS2 coat protein [2]; [4]) [µM] | also measured
CCCGUGCUGCGAGGAUAUGUGUAGGAUGUUUCCACAGAAGGCGCUGGAGACAUGAGGAUCACCCAUGUGAACCCACGUACGACA |  |  |  |  | apparent Kd (MS2 coat protein [1]; [3]): 0.0249 µM; apparent Kd (MS2 coat protein [1]; [4]): 0.0199 µM
CGAAGUAGUAGAGGAUAUGCUAGAGAUGGUUCUGCAGAAGGCUACCCUCUUGAUUAUAUUACAUGAGGAUCACCCAUGUUGGUU |  |  |  |  | apparent Kd (MS2 coat protein [1]; [5]): 0.0107 µM; apparent Kd (MS2 coat protein [1]; [6]): 0.0102 µM
ACAUGAUCAGGAUAUACAUGAGGAUCACCCAUGUAUUUCAAAAAGGGACUUUCUUAAUGUAGAAGGGAUCUUGU | 0.0147 | 0.0338 |  |  | 
UUGGACGUCGUAGGAUAUGUAGGAUAUUCCUACAUGAGGAUCACCCAUGUUUACAUGGAAGAAGGACAGAAGGACGAUGUCCAU |  |  | 1.32 | 0.0145 | 
UGCUAGUCAGGAUAUACGAACAUGUCGCCAGAUGUCAAGGUACAUGAGGAUCACCCAUGUAGAAGGGACUAGAA | 0.0392 | 0.107 |  |  | 
GUCGGAAACGACAAAAGUAGCAUAGGAGAAGGCAUGUCAUAAGACAUGAGGAUCACCCAUGUUCGUGAGGAUAUCCUAUGCUAC |  |  | 0.0373 | 0.0132 | 
GAUCCACAUGAGGAUCACCCAUGUGAGGAUAUGUCCAUAUUCGGCAAAUCGGAUAUGGACAGAAGGCACACCGG | 0.12 | 0.0474 |  |  | 
GUUUAGUGAGGAUAUGUGGCAUAGAUCGAGCGCGGUCGGCUACAGAAGGCACAUGAGGAUCACCCAUGUUUCUC | 0.0399 | 0.498 |  |  | 
UUACUACAUGAGGAUCACCCAUGUCAGGAUAUUGUAUAUACCUUGGAAUACGUGUCUACAAGAAGGGACUAUAU | 0.0237 | 0.0225 |  |  | 
ACUACAUGAGGAUCACCCAUGUGAAUAAUAAAAGUAACAAGCAGAAGGUGACCUCGUCUCCUGGUCAAGGAUAUGCAAGAAAGA |  |  | 0.267 | 0.0337 | 
CUUUUGUGAGGAUAUCAGUAGUAAAAAAAUAAAAUUACUUCUGAGAAGGCACAUGAGGAUCACCCAUGUUCCUC | 0.0395 | 0.333 |  |  | 
UCUUUCCGGAAUAUAAGUUGACUUCAGGAUAUCACAUGAGGAUCACCCAUGUGAUGCUUUAUUGCUGAGAAGGGAAGUCAUACC | 0.0117 | 0.0386 |  |  | 
UGCUACGUUUCGUAGCAGCUAGGUGAGGAUAUUCAAUUUUUCACAUGAGGAUCACCCAUGUAUGUGAAGAAGGCGCCUAGAAAC |  |  | 0.0116 | 0.00461 | 
CCUUUGAAGAUCCUAAAUUUCGACAUGAGGAUCACCCAUGUGCAGGAUAUCGUGCCAGUGAUGUACGAGAAGGGCAGUCUCUGC | 0.049 | 0.0535 |  |  | 
AGAAAAUAUGGGUAGGAUAUAUAAAGAGAAACAUGAGGAUCACCCAUGUAAAGACGAGAGUCAAAAUAGAAGGACUAAAGAAAGAA |  |  | 0.076 | 0.0596 | 
GGUACUCAAAGAGUACCAAUACGAACAUGAGGAUCACCCAUGUAGGAUAUGCUACUCAAAGAGUAGCAGAAGGACAUGUGAAAU | 0.0715 | 0.38 |  |  | 
AUGUAGUAAGGAUAUAGAAAGAAGGAGUAAGAUAGAGAGUUCUAGAAGGUACAUGAGGAUCACCCAUGUUGGAG | 0.029 | 0.0264 |  |  | 
UAAUAAUAAUAAUACGUCAUUACAUGAGGAUCACCCAUGUAUAAGGAUAUGCAGUGGAAUACACUGCAGAAGGUAUACAAGACG | 0.0226 | 0.0267 |  |  | 
AUCUUUAACAUAGGAUAUAGUAUGAAGGUUUAUUUAGAAGGAUGUCACAUGAGGAUCACCCAUGUAAUAGGAUUACCCAUGUAU | 0.0298 | 0.0219 |  |  | 
GGAUUACAUGAGGAUCACCCAUGUGAGGAUAUCGAUGUCCUGUCUUUAGUGCGGGACUCGAGAAGGCACUUGGA | 0.048 | 0.159 |  |  | 
CCGAUGUGGGUACAGGAUAUGUGGGCCUCCACAUGAGGAUCACCCAUGUCGGAGGCAAAGCGGCUACAGAAGGGUGCGAGCUCGA |  |  | 0.011 | 0.0129 | 
UAUGGUUAAGUCAGGAUAUGCUCGUAGAAGUCUAUGCAGAAGGGACAUGAGGAUCACCCAUGUAUGGUCGUGUU | 0.0943 | 0.177 |  |  | 
GCGAUUGCGUAGAAGGUACUAUAUAAUACACUGUAAGGAUAUACAUACAUGAGGAUCACCCAUGUAAAUGGAAUUUGCAAUCGC |  |  | 0.00693 | 0.00641 | 
GGUCUGAUAUGAGGAUAUGCUCAGGAAUACUGAGCAGAAGGCAUGUGAAAACAUGAGGAUCACCCAUGUGAUCAAUACAGACCA |  |  | 0.147 | 0.0237 | 
GCUCUAUGCGAGAAGGCGUGCAACAUGAGGAUCACCCAUGUCAGAGAUAUGAGGAUAUUGCAUAGAGCAAAAGACGGAAACGUC |  |  | 0.00668 | 0.00448 | 
AGGGAGGAAGCUGAGGAUAUCGUAAGGAGGACAUGAGGAUCACCCAUGUGUGUGGAAUUGGAGGACGAGAAGGCAGAGGAGUGGG |  |  | 0.0315 | 0.036 | 
GCCUCAUAGUAGAAGGGACUUAUACAGUAAUGUUUUUAGUGUAAAUAACAUGAGGAUCACCCAUGUCAGGAUAUACUAAGAGGC | 0.00924 | 0.0121 |  |  | 

Sequence | apparent Kd (MS2 coat protein [2]; [5]) [µM] | apparent Kd (MS2 coat protein [2]; [6]) [µM] | apparent Kd (MS2 coat protein [2]; [3]) [µM] | apparent Kd (MS2 coat protein [2]; [4]) [µM] | also measured
GGAAACUACGAGAAGGACAUGUGGUCCUUCAGUUACAUGAGGAUCACCCAUGUAGGAUAUCGUAGUUUCAGGAUCGUGAGAUCU | 0.0354 | 0.0137 |  |  | 
AAGUAGAUCCGAGGAUAUACAAGGCGGAAAUGCUACAUGAGGAUCACCCAUGUAGAAGGCGGAUCUACAGGUACUAAAGUACCA | 0.00671 | 0.0193 |  |  | 
UGUUGUAUUACAGGAUAUCUAUUAAUUUUAUUUAGAGAAGGGUAUUCACAUGAGGAUCACCCAUGUAUAUACGAGGAAGUUGUG |  |  | 0.0537 | 0.0571 | 
UUUGGGUGAGGAUAUCAGUCUGGAUCAGACUAGAUCCUGACUGAGAAGGCACAUGAGGAUCACCCAUGUGAGUU | 0.294 | 0.32 |  |  | 
UUCGUGUGACAGAAGGGUCUUUCAGGCUGGGAGGCAGGAUAUGUGACAUGAGGAUCACCCAUGUUGGUAUCGUCUGUGUGUACG | 0.0067 | 0.0146 |  |  | 
UGUAACUAGUAAGGAUAUACUAUUGAUUUAAUAGUAGAAGGUACAGUCUUUUGUAUAUCAUGUUUACAUGAGGAUCACCCAUGU |  |  | 0.0104 | 0.00777 | 
AAAAAACAUGAGGAUCACCCAUGUAAAAAAAACACAGGAUAUCCCUUUUUUAAAAAAAAAGGAGAAGGGUGAAAAA |  |  | 0.0416 | 0.0329 | 
AUUAAUUAAUUAAUACAUGAGGAUCACCCAUGUAAUAAGAUCAAGGAUAUCAGCUCGAUUAGAGCUGAGAAGGUGAUCACAUGU |  |  | 0.772 | 0.223 | 
AAAGUGUGAAGCAGGGUGCUACAUGAGGAUCACCCAUGUCGGAGAAGGGCGCCGUUUCGCAUGGUGUAGGAUAUCUGGCGUGCA | 0.116 | 0.132 |  |  | 
UUUGUUGUUGUGAGGAUAUCGUUGUUAUUUUGAAACGAGAAGGCACAUGAGGAUCACCCAUGUUUGUUGAUGGU | 0.0439 | 0.122 |  |  | 
UGAAAUAGAGGAUAUACAUGAGGAUCACCCAUGUGAUCCUCCGGAGUAGGCCGUUUAUGUAGAAGGCUGAUGAA | 0.0489 | 0.0483 |  |  | 
CUUAGUUUGUAGAAGGGUGACAUGAGGAUCACCCAUGUGCGUCUCCUGAAAGACCAGGGUACGCCACAGGAUAUACAAAGUAAG |  |  | 0.0427 | 0.0477 | 
CUCUUGUUAGGAUAUCAAACCGGCGGCGGAGCCGCCGGUAGUGAGAAGGGACAUGAGGAUCACCCAUGUAAGAA | 0.0901 | 0.198 |  |  | 
GUUCAAGUAAAGGAUAUGUAGAGCCGCGAGGCCGCAGAAGGUUGCACAUGAGGAUCACCCAUGUCGUCUCUGAU | 0.0171 | 0.0212 |  |  | 
ACACGGAAGUCAGGAUAUGUAUCAGCACGAUUGUUACAUGAGGAUCACCCAUGUUUCACGGGCCAACAGAAGGGACAGGGUGGC |  |  | 0.0236 | 0.00782 | 
AGUAAGAUGCAGAAGGUGUUAGCUAGAGCUACGACAUGAGGAUCACCCAUGUACUAGAAACAGUACAAGGAUAUGCAUCUUACC |  |  | 0.0189 | 0.00652 | 
CGAUGUUAUGUCAGGAUAUGCAUUGCGAAAGCAAUGCAGAAGGGACAUGAGGAUCACCCAUGUCCUAACCAUCG | 0.0132 | 0.0201 |  |  | 
GCUUUAUAGAUCCAUUUUAACAACAUGAGGAUCACCCAUGUGCAGGAUAUCGAUUGUUUUAUUUUCGAGAAGGGCAAAUUCAGC | 0.0353 | 0.0877 |  |  | 
ACUAUACGAGGAUAUGCUGUCAAUACUAAGGAAUUAGUAUGACAUGAGGAUCACCCAUGUAGAAGGCGUAUACU | 0.0278 | 0.0147 |  |  | 
GUUUUGGGAGGAUAUAUGUGGAUUAUUUUCGUAUGUUGUUUACAUGAGGAUCACCCAUGUAGAAGGUCUAGAGC | 0.0683 | 0.198 |  |  | 
GCACUGGAUGUAGGAUAUCAGGACGAUAAGUCCUGAGAAGGACAUGAGGAUCACCCAUGUGAUAAUUCCAGUGCAAAUAAUAUA | 0.0143 | 0.031 |  |  | 
AUUAAACAUGAGGAUCACCCAUGUCAACAAAGUCGAGGAUAUGGGCAUAUUAUCUUAUAACCAGAAGGCGAAUAAU |  |  | 0.222 | 0.037 | 
GGUGACCUUGUAAGGAUAUCGAAUUUAGAUGAGCACGAGAAGGUACAUGAGGAUCACCCAUGUCUGCGGUAACU | 0.0508 | 0.102 |  |  | 
GUAUGAGCGAUAGGAUAUACUGAGAUUGAAUGGGUAGAAGGAUCACUUGUGUGGAAGACAUGAGGAUCACCCAUGUUACGGGCC |  |  | 0.0207 | 0.0626 | 
GUGACCCAUUAACAGUUACCACAUGAGGAUCACCCAUGUGCGAAGGAUAUAGACUGCUAUGCGUGCUAGAAGGUCGCGCGUGGC | 0.00632 | 0.00663 |  |  | 
UCCCGUUGUCAGAAGGCUCCUCGUAACCCGAGGAGAGGAUAUGACACAUGAGGAUCACCCAUGUGCCCGGUCGUGACAAAGGUG | 0.0117 | 0.158 |  |  | 
